The source made the active and inactive calls. The rule behind the calls is not given here. Where a SMILES comes first, the peptide text is derived from it.
Assays:
PBMC [1] = test: Cytotoxicity against human PBMC assessed as reduction in cell viability at 100 ug/ml after 24 hrs by MTT assay; format: cell-based
Summary of the method: (§1)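 Single-donor PBMC isolated on LSM, resuspended in RPMI-1640 with 10% FCS, L-glutamine, pyruvate, 2-mercaptoethanol and antibiotics. Cells plated at 3×10^5 per well and cultured 24 h with peptide at 1, 10 or 100 µg/mL. Survival read by MTT and expressed as % viable cells versus matched DMSO controls.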

PBMC [2] = test: Immunosuppressive activity in human PBMC assessed as inhibition of PHA-induced proliferation after 4 days by MTT assay; format: functional, cell-based
Summary of the method: (§2)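 PBMC (2×10^5 cells/well) in supplemented RPMI-1640, stimulated with 5 µg/mL PHA, with peptide at 1, 10 or 100 µg/mL. DMSO dilutions as control; no-PHA wells as baseline. Proliferation read by MTT after 4 days of incubation. Data given as mean OD of quadruplicate wells ± SE.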

PBMC [3] = test: Anti-inflammatory activity in human PBMC assessed as inhibition of LPS-induced TNFalpha production at 10 ug/ml after overnight incubation by immunoassay; format: functional
Summary of the method: (§3)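 Diluted venous blood from a single donor (10× in RPMI-1640), 1 mL cultures, stimulated with 1 µg/mL LPS from E. coli O:111:B4. Peptides added at 1 and 10 µg/mL from DMSO stock (5 mg/200 µL) diluted in RPMI-1640. DMSO dilutions served as 100% controls. Overnight incubation, then supernatants frozen at -20 C and TNF-α measured by ELISA.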

PBMC [4] = test: Immunosuppressive activity in human PBMC assessed as inhibition of PHA-induced cell proliferation at 10 ug/ml after 4 days by MTT assay; format: functional, cell-based; summary of the method: as §2
PBMC [5] = test: Immunosuppressive activity in human PBMC assessed as inhibition of PHA-induced cell proliferation at 1 to 100 ug/ml after 4 days by MTT assay; format: functional, cell-based; summary of the method: as §2
PBMC [6] = test: Cytotoxicity against human PBMC assessed as reduction in cell viability at 1 to 100 ug/ml after 24 hrs by MTT assay; format: cell-based; summary of the method: as §1
PBMC [7] = test: Anti-inflammatory activity in human PBMC assessed as inhibition of LPS-induced TNFalpha production at 1 to 10 ug/ml after overnight incubation by immunoassay; format: functional, cell-based; summary of the method: as §3
HT-29 = test: Cytotoxicity against human HT-29 cells at 12 ug/ml; format: functional, cell-based
A-431 = test: Cytotoxicity against human A431 cells at 6 ug/ml; format: functional, cell-based

With `CC[C@H](C)[C@@H]1NC(=O)[C@H](CC(C)C)NC(=O)CC[C@@H](Cc2ccccc2)NC(=O)CC[C@@H](Cc2ccccc2)NC(=O)[C@@H]2CCCN2C(=O)[C@@H]2CCCN2C(=O)[C@H](C(C)C)NC(=O)[C@H](CC(C)C)NC(=O)[C@H]([C@@H](C)CC)NC1=O` the Activity (PBMC [1]) was “Toxic”, the Activity (PBMC [2]) was “Dose-dependent effect” and the inhibition (PBMC [3]) was “Active”. For the same compound, the Activity (PBMC [4]) was “Active”.

With `CC[C@H](C)[C@H](N)C(=O)N[C@H](C(=O)N[C@@H](CC(C)C)C(=O)N[C@H](C(=O)N1CCC[C@H]1C(=O)N1CCC[C@H]1C(=O)N[C@@H](CCC(=O)N[C@@H](CCC(=O)N[C@@H](CC(C)C)C(=O)O)Cc1ccccc1)Cc1ccccc1)C(C)C)[C@@H](C)CC` the Activity (PBMC [5]) was “inactive”, the Activity (PBMC [6]) was “Non-Toxic” and the inhibition at 10 µg/mL (PBMC [3]) was 45%.

For `CC[C@H](C)[C@H](N)C(=O)N[C@H](C(=O)N[C@@H](CC(C)C)C(=O)N[C@H](C(=O)N1CCC[C@H]1C(=O)N1CCC[C@H]1C(=O)N[C@H](CCC(=O)N[C@@H](CCC(=O)N[C@@H](CC(C)C)C(=O)O)Cc1ccccc1)Cc1ccccc1)C(C)C)[C@@H](C)CC`, the Activity (PBMC [5]) was “inactive”, the Activity (PBMC [6]) was “Non-Toxic” and the inhibition at 10 µg/mL (PBMC [3]) was 45%.

For `CC[C@H](C)[C@@H]1NC(=O)[C@H](CC(C)C)NC(=O)CC[C@H](Cc2ccccc2)NC(=O)[C@H](Cc2ccccc2)NC(=O)[C@@H]2CCCN2C(=O)[C@@H]2CCCN2C(=O)[C@H](C(C)C)NC(=O)[C@H](CC(C)C)NC(=O)[C@H]([C@@H](C)CC)NC1=O`, the Activity (PBMC [2]) was “Dose-dependent effect”, the inhibition (PBMC [3]) was “Active” and the Activity (PBMC [4]) was “Active”.

For `CC[C@H](C)[C@H](N)C(=O)N[C@H](C(=O)N[C@@H](CC(C)C)C(=O)N[C@H](C(=O)N1CCC[C@H]1C(=O)N1CCC[C@H]1C(=O)N[C@@H](CCC(=O)N[C@@H](Cc1ccccc1)C(=O)N[C@@H](CC(C)C)C(=O)O)Cc1ccccc1)C(C)C)[C@@H](C)CC`, the Activity (PBMC [5]) was “inactive”, the Activity (PBMC [6]) was “Non-Toxic” and the inhibition (PBMC [3]) was “inactive”.

`CC[C@H](C)[C@@H]1NC(=O)[C@H](CC(C)C)NC(=O)[C@H](Cc2ccccc2)NC(=O)CC[C@@H](Cc2ccccc2)NC(=O)[C@@H]2CCCN2C(=O)[C@@H]2CCCN2C(=O)[C@H](C(C)C)NC(=O)[C@H](CC(C)C)NC(=O)[C@H]([C@@H](C)CC)NC1=O` was tested, and the Activity (PBMC [1]) was “Toxic”, the Activity (PBMC [2]) was “Dose-dependent effect” and the inhibition (PBMC [3]) was “Active”. The Activity (PBMC [4]) was “Active”.

For `CC[C@H](C)[C@@H]1NC(=O)[C@H](CC(C)C)NC(=O)CC[C@@H](Cc2ccccc2)NC(=O)CC[C@H](Cc2ccccc2)NC(=O)[C@@H]2CCCN2C(=O)[C@@H]2CCCN2C(=O)[C@H](C(C)C)NC(=O)[C@H](CC(C)C)NC(=O)[C@H]([C@@H](C)CC)NC1=O`, the Activity (PBMC [2]) was “Dose-dependent effect”, the inhibition (PBMC [3]) was “Active” and the Activity (PBMC [4]) was “Active”.

For `CC[C@H](C)[C@@H]1NC(=O)[C@H](CC(C)C)NC(=O)CC[C@H](Cc2ccccc2)NC(=O)CC[C@H](Cc2ccccc2)NC(=O)[C@@H]2CCCN2C(=O)[C@@H]2CCCN2C(=O)[C@H](C(C)C)NC(=O)[C@H](CC(C)C)NC(=O)[C@H]([C@@H](C)CC)NC1=O`, the Activity (PBMC [2]) was “Dose-dependent effect”, the inhibition (PBMC [3]) was “Active” and the inhibition (PBMC [7]) was “Active”. The Activity (PBMC [4]) was “Active”.

`CC[C@H](C)[C@@H]1NC(=O)[C@H](CC(C)C)NC(=O)CC[C@@H](Cc2ccccc2)NC(=O)[C@H](Cc2ccccc2)NC(=O)[C@@H]2CCCN2C(=O)[C@@H]2CCCN2C(=O)[C@H](C(C)C)NC(=O)[C@H](CC(C)C)NC(=O)[C@H]([C@@H](C)CC)NC1=O` was tested, and the Activity (PBMC [1]) was “Toxic”, the Activity (PBMC [2]) was “Dose-dependent effect” and the inhibition (PBMC [3]) was “Active”. For the same compound, the Activity (PBMC [4]) was “Active”.

In the case of `CC[C@H](C)[C@H](N)C(=O)N[C@H](C(=O)N[C@@H](CC(C)C)C(=O)N[C@H](C(=O)N1CCC[C@H]1C(=O)N1CCC[C@H]1C(=O)N[C@@H](Cc1ccccc1)C(=O)N[C@H](CCC(=O)N[C@@H](CC(C)C)C(=O)O)Cc1ccccc1)C(C)C)[C@@H](C)CC`, the Activity (PBMC [5]) is reported as “inactive”, the Activity (PBMC [6]) is reported as “Non-Toxic” and the inhibition at 10 µg/mL (PBMC [3]) is reported as 45%.

With `CC[C@H](C)[C@H](N)C(=O)N[C@H](C(=O)N[C@@H](CC(C)C)C(=O)N[C@H](C(=O)N1CCC[C@H]1C(=O)N1CCC[C@H]1C(=O)N[C@@H](Cc1ccccc1)C(=O)N[C@@H](CCC(=O)N[C@@H](CC(C)C)C(=O)O)Cc1ccccc1)C(C)C)[C@@H](C)CC` the Activity (PBMC [5]) was “inactive”, the Activity (PBMC [6]) was “Non-Toxic” and the inhibition at 10 µg/mL (PBMC [3]) was 45%.

In the case of `CC[C@H](C)[C@H](N)C(=O)N[C@H](C(=O)N[C@@H](CC(C)C)C(=O)N[C@H](C(=O)N1CCC[C@H]1C(=O)N1CCC[C@H]1C(=O)N[C@H](CCC(=O)N[C@@H](Cc1ccccc1)C(=O)N[C@@H](CC(C)C)C(=O)O)Cc1ccccc1)C(C)C)[C@@H](C)CC`, the Activity (PBMC [5]) is reported as “inactive”, the Activity (PBMC [6]) is reported as “Non-Toxic” and the inhibition at 10 µg/mL (PBMC [3]) is reported as 45%.

In the case of `CC[C@H](C)[C@H](N)C(=O)N[C@H](C(=O)N[C@@H](CC(C)C)C(=O)N[C@H](C(=O)N1CCC[C@H]1C(=O)N1CCC[C@H]1C(=O)N[C@@H](CCC(=O)N[C@H](CCC(=O)N[C@@H](CC(C)C)C(=O)O)Cc1ccccc1)Cc1ccccc1)C(C)C)[C@@H](C)CC`, the Activity (PBMC [5]) is reported as “inactive”, the Activity (PBMC [6]) is reported as “Non-Toxic” and the inhibition at 10 µg/mL (PBMC [3]) is reported as 45%.

In the case of `CC[C@H](C)[C@@H]1NC(=O)[C@H](CC(C)C)NC(=O)CC[C@H](Cc2ccccc2)NC(=O)CC[C@@H](Cc2ccccc2)NC(=O)[C@@H]2CCCN2C(=O)[C@@H]2CCCN2C(=O)[C@H](C(C)C)NC(=O)[C@H](CC(C)C)NC(=O)[C@H]([C@@H](C)CC)NC1=O`, the Activity (PBMC [2]) is reported as “Dose-dependent effect”, the inhibition (PBMC [3]) is reported as “Active” and the Activity (PBMC [4]) is reported as “Active”.

In the case of `CC[C@H](C)[C@@H]1NC(=O)[C@H](CC(C)C)NC(=O)[C@H](Cc2ccccc2)NC(=O)[C@H](Cc2ccccc2)NC(=O)[C@@H]2CCCN2C(=O)[C@@H]2CCCN2C(=O)[C@H](C(C)C)NC(=O)[C@H](CC(C)C)NC(=O)[C@H]([C@@H](C)CC)NC1=O` (cyclo(FFLIILVPP)), the Activity (HT-29) is reported as “inactive” and the Activity (A-431) is reported as “inactive”.

`CC[C@H](C)[C@H](N)C(=O)N[C@H](C(=O)N[C@@H](CC(C)C)C(=O)N[C@H](C(=O)N1CCC[C@H]1C(=O)N1CCC[C@H]1C(=O)N[C@H](CCC(=O)N[C@H](CCC(=O)N[C@@H](CC(C)C)C(=O)O)Cc1ccccc1)Cc1ccccc1)C(C)C)[C@@H](C)CC` was tested, and the Activity (PBMC [5]) was “inactive”, the Activity (PBMC [6]) was “Non-Toxic” and the inhibition at 10 µg/mL (PBMC [3]) was 45%.

— ChEMBL document CHEMBL4043099, “Synthesis and biological activity of cyclolinopeptide A analogues modified with γ4-bis(homo-phenylalanine)” (Bioorg Med Chem, 2017)
